In ChEMBL document CHEMBL1157576, “Development of selective and reversible pyrazoline based MAO-A inhibitors: Synthesis, biological evaluation and docking studies” (Bioorg Med Chem, 2010):

Legend:
Format in all cases: tissue-based
[1] = target: T1, Amine oxidase [flavin-containing] A (Rattus norvegicus, UniProt P21396); assay: Competitive inhibition of MAOA in rat liver homogenate after 60 mins by Lineweaver-Burke plot analysis; settings: read-out: Kic
T1 sequence (P21396 whole entry): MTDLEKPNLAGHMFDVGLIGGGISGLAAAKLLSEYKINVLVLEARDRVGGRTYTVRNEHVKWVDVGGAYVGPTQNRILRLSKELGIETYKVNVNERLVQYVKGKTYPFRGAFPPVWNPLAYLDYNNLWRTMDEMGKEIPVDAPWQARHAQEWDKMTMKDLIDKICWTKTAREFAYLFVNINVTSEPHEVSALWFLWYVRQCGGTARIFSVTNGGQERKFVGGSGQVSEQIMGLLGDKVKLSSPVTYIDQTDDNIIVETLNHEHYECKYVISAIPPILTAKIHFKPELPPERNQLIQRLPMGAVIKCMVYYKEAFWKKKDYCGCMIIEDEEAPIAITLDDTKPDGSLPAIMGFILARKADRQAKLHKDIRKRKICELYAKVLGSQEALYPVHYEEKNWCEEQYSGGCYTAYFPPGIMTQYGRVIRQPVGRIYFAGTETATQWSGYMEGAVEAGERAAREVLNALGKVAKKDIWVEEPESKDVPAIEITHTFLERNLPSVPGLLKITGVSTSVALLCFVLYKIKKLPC

[2] = target: T2, Amine oxidase [flavin-containing] B (Rattus norvegicus, UniProt P19643); assay: Competitive inhibition of MAOB in rat liver homogenate after 60 mins by Lineweaver-Burke plot analysis; settings: read-out: Kic
T2 sequence (P19643 whole entry): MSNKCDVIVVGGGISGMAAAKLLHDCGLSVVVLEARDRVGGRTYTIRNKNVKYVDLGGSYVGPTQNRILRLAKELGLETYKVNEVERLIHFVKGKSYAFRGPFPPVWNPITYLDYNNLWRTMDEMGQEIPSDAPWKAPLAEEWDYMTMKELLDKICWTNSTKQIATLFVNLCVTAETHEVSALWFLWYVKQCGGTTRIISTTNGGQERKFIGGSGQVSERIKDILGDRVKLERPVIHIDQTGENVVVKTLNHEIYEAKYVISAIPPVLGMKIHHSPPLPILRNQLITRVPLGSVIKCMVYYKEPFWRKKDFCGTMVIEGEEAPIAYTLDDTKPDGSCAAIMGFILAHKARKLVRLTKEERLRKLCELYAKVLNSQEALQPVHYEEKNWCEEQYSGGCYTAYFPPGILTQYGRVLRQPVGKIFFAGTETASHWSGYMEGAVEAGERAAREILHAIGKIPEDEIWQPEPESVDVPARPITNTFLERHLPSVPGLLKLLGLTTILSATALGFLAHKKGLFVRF

[3] = target: T1, Amine oxidase [flavin-containing] A; assay: Reversible inhibition of MAOA in rat liver homogenate assessed as recovery of enzyme activity at 1 to 1000 uM up to 24 hrs by dialysis
In short: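 Rat liver MAO was incubated with compound (1–1000 µM, DMSO ≤1%) at 37 °C for 0–60 min. It was then dialysed for 24 h at 37 °C against potassium phosphate buffer, pH 7.6. Recovered activity was measured by the Holt coupled assay using p-tyramine, with absorbance read at 498 nm.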

COc1ccc(NC(=S)N2N=C(c3ccc(O)cc3)CC2c2ccco2)cc1 (configuration not stated)
Ki [1]: 0.95 µM | Ki [2]: 1060 µM | Activity [3]: Active

Cc1ccc(NC(=S)N2N=C(c3ccc(O)cc3)CC2c2ccco2)cc1 (configuration not stated)
Ki [1]: 0.48 µM | Ki [2]: 5010 µM | Activity [3]: Active

COc1ccccc1NC(=S)N1N=C(c2ccc(O)cc2)CC1c1ccco1 (configuration not stated)
Ki [1]: 0.755 µM | Ki [2]: 174 µM | Activity [3]: Active

COc1ccccc1NC(=S)N1N=C(c2ccc(O)cc2)CC1c1cccs1 (configuration not stated)
Ki [1]: 0.301 µM | Ki [2]: 44 µM | Activity [3]: Active

Oc1ccc(C2=NN(C(=S)Nc3ccccc3)C(c3ccco3)C2)cc1 (configuration not stated)
Ki [1]: 0.701 µM | Ki [2]: 778 µM | Activity [3]: Active

Cc1ccccc1NC(=S)N1N=C(c2ccc(O)cc2)CC1c1cccs1 (configuration not stated)
Ki [1]: 0.281 µM | Ki [2]: 70.2 µM | Activity [3]: Active

Cc1cccc(NC(=S)N2N=C(c3ccc(O)cc3)CC2c2cccs2)c1 (configuration not stated)
Ki [1]: 0.15 µM | Ki [2]: 2210 µM | Activity [3]: Active

Cc1cccc(NC(=S)N2N=C(c3ccc(O)cc3)CC2c2ccco2)c1 (configuration not stated)
Ki [1]: 0.591 µM | Ki [2]: 580 µM | Activity [3]: Active

COc1ccc(NC(=S)N2N=C(c3ccc(O)cc3)CC2c2cccs2)cc1 (configuration not stated)
Ki [1]: 0.501 µM | Ki [2]: 7150 µM | Activity [3]: Active

Cc1ccc(NC(=S)N2N=C(c3ccc(O)cc3)CC2c2cccs2)cc1 (configuration not stated)
Ki [1]: 0.351 µM | Ki [2]: 71.5 µM | Activity [3]: Active

Cc1ccccc1NC(=S)N1N=C(c2ccc(O)cc2)CC1c1ccco1 (configuration not stated)
Ki [1]: 0.231 µM | Ki [2]: 28.8 µM | Activity [3]: Active

COc1cccc(NC(=S)N2N=C(c3ccc(O)cc3)CC2c2ccco2)c1 (configuration not stated)
Ki [1]: 0.176 µM | Ki [2]: 460 µM | Activity [3]: Active

Oc1ccc(C2=NN(C(=S)Nc3ccccc3)C(c3cccs3)C2)cc1 (configuration not stated)
Ki [1]: 0.48 µM | Ki [2]: 47 µM | Activity [3]: Active

COc1cccc(NC(=S)N2N=C(c3ccc(O)cc3)CC2c2cccs2)c1 (configuration not stated)
Ki [1]: 0.181 µM | Ki [2]: 1100 µM | Activity [3]: Active
